Measured values: the RNAGym collection of RNA variant scans (doi:10.1126/science.aae0568)
Variants at the floor of the assay were thinned out.

B1: tRNA (parent)
chain: GUUCCGUUGGCGUAAUGGUAACGCGUCUCCCUCCUAAGGAGAAGACUGCGGGUUCGAGUCCCGUACGGAACG

Variants of: B1
Test: yeast fitness relative to wild type (ratio to wild type); higher = fitter; tRNA-Arg(CCU), competitive growth, 37 C, YPD
How it was run: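 Start and end populations of a pooled competition were compared by 100-nucleotide paired-end sequencing of gene amplicons. The Saccharomyces cerevisiae strains carried tRNA-Arg(CCU) gene variants at the native genomic locus, synthesised with a 3% per-site mutation rate at 69 sites, and competed in YPD at 37°C for 24 hours in six parallel replicates. Darwinian fitness relative to wild type was based on the change in genotype frequencies. Genotypes required ≥ 100 starting reads, and estimates < 0.5 were set to 0.5.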

Variant	yeast fitness
C11G U13G C61U	≤ 0.5
C4G U13A A43G C46G	≤ 0.5
U3C A40U G58A	1.02
A43G A45C C49G	0.532
G18C A21G C27A C30U G38A	0.547
C31A G44A A57C C62A G68C	0.559
G12C C22G G23A A37C A43C	0.534
C5U G23C	0.644
C4A G17A C60G A70G	≤ 0.5
C4A C5G A15G G23C C30U	≤ 0.5
U2G C11G A20U C22U C34U C49A G52A	≤ 0.5
A20U C24U C30A C46G G48A	≤ 0.5
U2A C5A C33U A57G C66G	≤ 0.5
U3A G68C A69C	≤ 0.5
G6C U64C	0.87
C24A A45G U54C C62U	≤ 0.5
A21U C22G	1.01
C29U U54C	0.83
G6C A42G U53C C62U	≤ 0.5
U28A C30G	0.51
U8A A15G	0.665

Variant	yeast fitness
C4G A57G	0.728
C11A U28G C33A A42C A65U	≤ 0.5
A20C A21U C33G A57C	≤ 0.5
C34A A42U G68C	≤ 0.5
U8G U26A G68C	≤ 0.5
U16G A69C	1.04
G6A G12C U16A	0.799
U32C A37U G48A	0.537
C4U C5G U16C C24G A42U A43G	≤ 0.5
C27U C31G C55G	≤ 0.5
U28C C34G A40G A43G C46G C55U C66U	≤ 0.5
C5G A15G A36G A45C G50U	≤ 0.5
C4U C11U A45G	0.687
C27A U35C A42U C55A	≤ 0.5
C29G C55G A57G	0.593
C5G G18C C61U A65C	≤ 0.5
C22U C33U C34A G38C	≤ 0.5
A14U U53G C61U A70G	≤ 0.5
A42G C66U	0.814
C31U C49U C66A G67A	≤ 0.5
C11A C60A	≤ 0.5

Variant	yeast fitness
C27A C31G A65U	0.679
U54G C61G	≤ 0.5
C11U C34A C46U	≤ 0.5
C4U G25A G56A	0.645
U13A A21U C22G C31A	0.701
U26C C33G	0.632
A42G G52C G58C	≤ 0.5
G18C U26C G50C	≤ 0.5
G10C G12A C33G U47G	≤ 0.5
G12A A15C C46G	0.567
G58C A65U	0.88
C61G	0.688
U2C U16G C66A	≤ 0.5
G12A A20U A21U C34G G63C	≤ 0.5
G39A G51C	0.562
A15C C30A A69C	≤ 0.5
C29G C33U G44C G48C C55A	≤ 0.5
C5U U16G C34U A40G A43G C62A A69C	0.565
C27U A45C C55G G58C	≤ 0.5
U2A G63A	0.927
G10A U54A	0.698

Variant	yeast fitness
C29U A37G G39C C49U	≤ 0.5
U2A C5G U8A C61A	≤ 0.5
C4U C30U A69U	0.736
A20U C34A C49U G58C C62A A69C	≤ 0.5
U3C G9A G17A	0.798
U16A G17A C22G	0.578
A21C A45C C49U U54C	≤ 0.5
G12A G17A U26A A40U	≤ 0.5
U3C U8G	0.581
G12A C27U	0.942
A15U U28A	0.57
U7C C24G A45G	≤ 0.5
A14G G52A G56C A65G	≤ 0.5
A14U A21G G58A	≤ 0.5
C33A G56C	0.634
A20U C62G G63C	0.601
A20G G23A G38C	0.656
C5U U28C C29G C49U	≤ 0.5
A14G G18A C30U	0.809
C5G C31A C55U A65C A70U	≤ 0.5
A20C C34G G68C	≤ 0.5
